Test results from ChEMBL document CHEMBL1255444, “In vitro antibacterial activities of JNJ-Q2, a new broad-spectrum fluoroquinolone” (Antimicrob Agents Chemother, 2010).
In brackets after ≈: the same amount, converted by molar mass. Activity calls are given as the source filed them. The rule behind the calls is not given here.

Experiments:
Streptococcus pneumoniae [1] = assay: Antibacterial activity against Streptococcus pneumoniae isolate OC7368 assessed as log reduction in bacterial growth at 4 times MIC measured at 6 hrs by time-kill assay; assay type: functional
Method in brief: (§1)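 Drug was diluted from 50× stocks made in water or acidified water. Samples were taken at 6 and 24 h and serially diluted onto TSA-5% sheep blood plates. Plates were incubated 20–24 h at 37°C in 5% CO2 before counting CFU. Log10 titer change is given relative to the starting inoculum.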

Streptococcus pyogenes = assay: Antibacterial activity against Streptococcus pyogenes by broth microdilution method; assay type: functional
Method in brief: (§2)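 MICs by CLSI M07-A7 broth microdilution in cation-adjusted Mueller-Hinton medium. For S. pneumoniae the medium was supplemented with 5% lysed horse blood. CLSI quality control strains were run alongside as appropriate.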

Streptococcus pneumoniae [2] = assay: Antibacterial activity against Streptococcus pneumoniae isolate OC7348 by broth microdilution method; assay type: functional
Method in brief: (§3)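 CLSI M07-A7 broth microdilution MIC. Medium was cation-adjusted Mueller-Hinton broth. For S. pneumoniae it was Mueller-Hinton supplemented with 5% lysed horse blood. CLSI quality-control strains were included as appropriate.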

Streptococcus pneumoniae [3] = assay: Antibacterial activity against Streptococcus pneumoniae isolate OC6585 assessed as log reduction in bacterial growth at 4 times MIC measured at 6 hrs by time-kill assay; assay type: functional; method in brief: as §1
Streptococcus pneumoniae [4] = assay: Antibacterial activity against Streptococcus pneumoniae isolate OC7376 assessed as log reduction in bacterial growth at 4 times MIC measured at 6 hrs by time-kill assay; assay type: functional; method in brief: as §1
Klebsiella pneumoniae = assay: Antibacterial activity against Klebsiella pneumoniae by broth microdilution method; assay type: functional; method in brief: as §2
Staphylococcus aureus [5] = assay: Antibacterial activity against methicillin-resistant Staphylococcus aureus isolate OC12501 assessed as log reduction in bacterial growth at 4 times MIC measured at 24 hrs by time-kill assay; assay type: functional
Method in brief: (§4)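 Overnight MRSA cultures were diluted into fresh cation-adjusted Mueller-Hinton broth to about 5 × 10^6 CFU/ml. […] Samples were plated serially diluted on trypticase soy agar, and CFU were counted after 20-24 h at 37°C. Value is the log10 decrease at 24 h from the starting inoculum; detection limit 100 CFU.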

Providencia stuartii = assay: Antibacterial activity against Providencia stuartii by broth microdilution method; assay type: functional; method in brief: as §2
Streptococcus pneumoniae [6] = assay: Antibacterial activity against erythromycin-resistant Streptococcus pneumoniae by broth microdilution method; assay type: functional, organism-based; method in brief: as §3
Streptococcus pneumoniae [7] = assay: Antibacterial activity against Streptococcus pneumoniae isolate OC5462 assessed as log reduction in bacterial growth at 2 times MIC measured at 6 hrs by time-kill assay; assay type: functional; method in brief: as §1
Streptococcus pneumoniae [8] = assay: Ratio of Gemifloxacin MIC90 to compound MIC90 for ciprofloxacin-resistant Streptococcus pneumoniae; assay type: functional
Staphylococcus aureus [9] = assay: Antibacterial activity against methicillin-resistant Staphylococcus aureus isolate OC11223 assessed as log reduction in bacterial growth at 4 times MIC measured at 24 hrs by time-kill assay; assay type: functional; method in brief: as §4
Staphylococcus aureus [10] = assay: Antibacterial activity against methicillin-resistant Staphylococcus aureus isolate OC17042 harboring gyrA S84L/G106D, parC S80F and parE D732N mutant gene assessed as log reduction in bacterial growth at 2 times MIC measured at 24 hrs by time-kill assay; assay type: functional; method in brief: as §4
Streptococcus pneumoniae [11] = assay: Antibacterial activity against Streptococcus pneumoniae isolate OC6608 assessed as log reduction in bacterial growth at 4 times MIC measured at 24 hrs by time-kill assay; assay type: functional; method in brief: as §1
Staphylococcus aureus [12] = assay: Antibacterial activity against methicillin-resistant Staphylococcus aureus isolate OC11521 harboring gyrA S84L/S85P, parC E84G mutant gene by broth microdilution method; assay type: functional; method in brief: as §3
Streptococcus pneumoniae [13] = assay: Antibacterial activity against Streptococcus pneumoniae OC7452 harboring parC S79Y mutant gene by agar dilution method; assay type: functional
Method in brief: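 MICs for the resistance-selection studies were determined by CLSI agar dilution on Mueller-Hinton medium. For S. pneumoniae the medium was supplemented with 5% lysed horse blood. For MRSA fluctuation-assay strains an arithmetic agar dilution scheme was used for a more precise MIC.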

Streptococcus pneumoniae [14] = assay: Ratio of Ciprofloxacin MIC90 to compound MIC90 for ciprofloxacin-resistant Streptococcus pneumoniae; assay type: functional
Staphylococcus aureus [15] = assay: Antibacterial activity against methicillin-resistant Staphylococcus aureus isolate OC4222 harboring gyrA S84L and parC S80F mutant gene by broth microdilution method; assay type: functional; method in brief: as §3

SMILES: COc1c(N2CCC/C(=C(\F)CN)C2)c(F)cc2c(=O)c(C(=O)O)cn(C3CC3)c12 [ACORAFLOXACIN]
- deltalog10CFU/ml (Streptococcus pneumoniae [1]): 3.7
- MIC (Streptococcus pyogenes): 8 ng/mL (≈ 0.0191 µM)
- MIC50 (Streptococcus pyogenes): 8 ng/mL (≈ 0.0191 µM)
- MIC90 (Streptococcus pyogenes): 0.015 µg/mL (≈ 0.0358 µM)
- MIC (Streptococcus pneumoniae [2]): 0.12 µg/mL (≈ 0.286 µM)
- deltalog10CFU/ml (Streptococcus pneumoniae [3]): 4.3
- deltalog10CFU/ml (Streptococcus pneumoniae [4]): 5.3
- MIC50 (Klebsiella pneumoniae): 0.12 µg/mL (≈ 0.286 µM)
- MIC90 (Klebsiella pneumoniae): 0.25 µg/mL (≈ 0.596 µM)
- deltalog10CFU/ml (Staphylococcus aureus [5]): 6.2
- MIC50 (Providencia stuartii): 2 µg/mL (≈ 4.77 µM)
- MIC90 (Providencia stuartii): 4 µg/mL (≈ 9.54 µM)
- Activity (Streptococcus pneumoniae [6]): Active
- deltalog10CFU/ml (Streptococcus pneumoniae [7]): 3.2
- Ratio (Streptococcus pneumoniae [8]): 9
- deltalog10CFU/ml (Staphylococcus aureus [9]): 3.9
- deltalog10CFU/ml (Staphylococcus aureus [10]): 3.8
- deltalog10CFU/ml (Streptococcus pneumoniae [11]): 7.1
- MIC (Staphylococcus aureus [12]): 1 µg/mL (≈ 2.38 µM)
- MIC (Streptococcus pneumoniae [13]): 0.015 µg/mL (≈ 0.0358 µM)
- Ratio (Streptococcus pneumoniae [14]): 9
- MIC (Staphylococcus aureus [15]): 0.5 µg/mL (≈ 1.19 µM)
